Laboratory results reported in ChEMBL document CHEMBL1158182, “Antifungal activity of chalcones: a mechanistic study using various yeast strains” (Eur J Med Chem, 2008).
Values after ≈ are worked out from the molar mass of the structure shown. Active and inactive are the calls of the source. The calls are words filed in the database; no cut-off is given here.

Experiments:
Ogataea angusta [1] = test: Antifungal activity against Hansenula polymorpha CD3 with ade1 leu2 cds3 genotype by agar dilution method; assay type: functional
Method in brief: (§1)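 H. polymorpha strains were tested by agar dilution on rich YPD agar at 37 °C. Compound stocks in 96% EtOH were mixed into the medium to give […]. Cells were suspended in water, serially diluted to 10^9, 10^7, 10^5 and 10^3 cells/ml, and applied to the agar with a metal replicator. MIC was read from growth.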

Ogataea angusta [2] = test: Antifungal activity against Hansenula polymorpha CRD2 with leu2 CDR2 genotype by agar dilution method; assay type: functional; method in brief: as §1
Ogataea angusta [3] = test: Antifungal activity against Hansenula polymorpha 2a with arg1 leu2 ura3 cys1 genotype by agar dilution method; assay type: functional; method in brief: as §1
Saccharomyces cerevisiae [4] = test: Antifungal activity against haploid Saccharomyces cerevisiae 2180 by agar dilution method; assay type: functional
Method in brief: (§2)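 S. cerevisiae and K. lactis strains were tested by agar dilution on rich YPD agar at 30 °C. Compound stocks in 96% EtOH were added to the medium to give […]. Cells were suspended in water, serially diluted to 10^9–10^3 cells/ml, and plated with a metal replicator. MIC was read from growth.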

Ogataea angusta [5] = test: Antifungal activity against Hansenula polymorpha WT2 with ade1 met6 genotype by agar dilution method; assay type: functional; method in brief: as §1
Saccharomyces cerevisiae [6] = test: Antifungal activity against haploid Saccharomyces cerevisiae Sigma 1278b by agar dilution method; assay type: functional; method in brief: as §2
Ogataea angusta [7] = test: Antifungal activity against Hansenula polymorpha M2 with met2 genotype by agar dilution method; assay type: functional; method in brief: as §1
Ogataea angusta [8] = test: Antifungal activity against Hansenula polymorpha AS1 with gsh1 genotype with cellular density of 10^3 cells/ml at >40 uM by agar dilution method; assay type: functional, organism-based
Ogataea angusta [9] = test: Antifungal activity against Hansenula polymorpha CTA1 with leu2 cat1 genotype by agar dilution method; assay type: functional
Method in brief: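 MICs by agar dilution on rich YPD medium. Compounds were added from 96% EtOH stocks to give final agar concentrations of 20 to 50 (units as printed in the source). Cells were suspended in water, serially diluted to 10^9, 10^7, 10^5 and 10^3 cells/ml, and spotted onto agar with a metal replicator. Incubation was at 37 °C for H. polymorpha and 30 °C for S. cerevisiae.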

Ogataea angusta [10] = test: Antifungal activity against Hansenula polymorpha AS2 with gsh2 genotype at 20 to 30 uM after 1 day by agar dilution method; assay type: functional, organism-based
Kluyveromyces lactis [11] = test: Antifungal activity against Kluyveromyces lactis 2-19B with MATalpha ura lys arg genotype by agar dilution method; assay type: functional; method in brief: as §2
Ogataea angusta [12] = test: Antifungal activity against Hansenula polymorpha M4 with met4 genotype by agar dilution method; assay type: functional; method in brief: as §1
Ogataea angusta [13] = test: Antifungal activity against Hansenula polymorpha 2a with cys1 genotype with cellular density of 10^9 cells/ml at 40 uM by agar dilution method; assay type: functional, organism-based
Ogataea angusta [14] = test: Antifungal activity against Hansenula polymorpha 2a with cys1 genotype with cellular density of 10^3 cells/ml at >40 uM by agar dilution method; assay type: functional, organism-based
Ogataea angusta [15] = test: Antifungal activity against Hansenula polymorpha AS2 with gsh2 genotype with cellular density of 10^3 cells/ml at >40 uM by agar dilution method; assay type: functional, organism-based
Saccharomyces cerevisiae [16] = test: Antifungal activity against diploid Saccharomyces cerevisiae 1a by agar dilution method; assay type: functional; method in brief: as §2
Ogataea angusta [17] = test: Antifungal activity against Hansenula polymorpha 2a with cys1 genotype at 20 to 30 uM after 1 day by agar dilution method; assay type: functional, organism-based
Ogataea angusta [18] = test: Antifungal activity against Hansenula polymorpha WT1 with cellular density of 10^3 cells/ml at >40 uM by agar dilution method; assay type: functional, organism-based
Kluyveromyces lactis [19] = test: Antifungal activity against Kluyveromyces lactis 2-18B with MATalpha metA1 ura3 leu2 genotype by agar dilution method; assay type: functional; method in brief: as §2
Ogataea angusta [20] = test: Antifungal activity against Hansenula polymorpha CD1 with ade1 leu2 cds1 genotype by agar dilution method; assay type: functional; method in brief: as §1
Ogataea angusta [21] = test: Antifungal activity against Hansenula polymorpha CD2 with ade1 leu2 cds2 genotype by agar dilution method; assay type: functional; method in brief: as §1
Ogataea angusta [22] = test: Antifungal activity against Hansenula polymorpha AS2 with gsh2 genotype with cellular density of 10^9 cells/ml at 40 uM by agar dilution method; assay type: functional, organism-based
Saccharomyces cerevisiae [23] = test: Antifungal activity against haploid Saccharomyces cerevisiae FY4 by agar dilution method; assay type: functional; method in brief: as §2
Saccharomyces cerevisiae [24] = test: Antifungal activity against haploid Saccharomyces cerevisiae 1S by agar dilution method; assay type: functional; method in brief: as §2
Ogataea angusta [25] = test: Antifungal activity against Hansenula polymorpha D22 with arg1/arg1 ade1/ADE1 leu2/leu2 URA3/ura3 CYS1/cys1 genotype by agar dilution method; assay type: functional; method in brief: as §1
Saccharomyces cerevisiae [26] = test: Antifungal activity against haploid Saccharomyces cerevisiae 1169 by agar dilution method; assay type: functional; method in brief: as §2
Kluyveromyces lactis [27] = test: Antifungal activity against Kluyveromyces lactis 1-6A with MATalpha uraA lys arg genotype by agar dilution method; assay type: functional; method in brief: as §2
Saccharomyces cerevisiae [28] = test: Antifungal activity against diploid Saccharomyces cerevisiae 29a by agar dilution method; assay type: functional; method in brief: as §2
Saccharomyces cerevisiae [29] = test: Antifungal activity against haploid Saccharomyces cerevisiae YSH1170 by agar dilution method; assay type: functional; method in brief: as §2
Ogataea angusta [30] = test: Antifungal activity against Hansenula polymorpha MC1 with met2 cys1 genotype by agar dilution method; assay type: functional; method in brief: as §1
Saccharomyces cerevisiae [31] = test: Antifungal activity against haploid Saccharomyces cerevisiae 10560-6B by agar dilution method; assay type: functional; method in brief: as §2
[32] = Stability of compound in liquid YPD media after 48 hrs by UV spectrophotometry; assay type: physicochemical
Method in brief: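 Compound from a 96% EtOH stock was added to liquid YPD to […]. The medium was inoculated with 10^5 cells/ml of H. polymorpha WT1 and incubated at 37 °C. Samples were taken at 24 and 48 h and centrifuged, and compound in the supernatant was measured by absorbance at 308 nm. Controls had no cells. Assays were run in triplicate.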

Ogataea angusta [33] = test: Antifungal activity against Hansenula polymorpha R3 with rgh3 genotype by agar dilution method; assay type: functional; method in brief: as §1
Ogataea angusta [34] = test: Antifungal activity against Hansenula polymorpha WT1 at 20 to 30 uM after 1 day by agar dilution method; assay type: functional, organism-based
Ogataea angusta [35] = test: Antifungal activity against Hansenula polymorpha AS1 with gsh1 genotype at 20 to 30 uM after 1 day by agar dilution method; assay type: functional, organism-based
Ogataea angusta [36] = test: Antifungal activity against Hansenula polymorpha 2b with arg1 ade1 leu2 genotype by agar dilution method; assay type: functional; method in brief: as §1
Ogataea angusta [37] = test: Antifungal activity against Hansenula polymorpha WT1 with ade1 ura3 genotype by agar dilution method; assay type: functional; method in brief: as §1
Ogataea angusta [38] = test: Antifungal activity against Hansenula polymorpha AS1 with arg1 gsh2delta genotype by agar dilution method; assay type: functional; method in brief: as §1
Saccharomyces cerevisiae [39] = test: Antifungal activity against haploid Saccharomyces cerevisiae YSH1171 by agar dilution method; assay type: functional; method in brief: as §2
Ogataea angusta [40] = test: Antifungal activity against Hansenula polymorpha AU05 with ade3 ura3 genotype by agar dilution method; assay type: functional; method in brief: as §1
Ogataea angusta [41] = test: Antifungal activity against Hansenula polymorpha AS1 with gsh1 genotype with cellular density of 10^9 cells/ml at 40 uM by agar dilution method; assay type: functional, organism-based
Ogataea angusta [42] = test: Antifungal activity against Hansenula polymorpha WT1 with cellular density of 10^9 cells/ml at 40 uM by agar dilution method; assay type: functional, organism-based

`O=C(/C=C/c1ccccc1)c1ccccc1` [CHALCONE] showed an MIC (Ogataea angusta [1]) of 30 µg/mL (≈ 144 µM), an MIC (Ogataea angusta [2]) of over 40 µg/mL and an MIC (Ogataea angusta [3]) of 25 µg/mL (≈ 120 µM). The MIC (Saccharomyces cerevisiae [4]) was over 40 µg/mL, the MIC (Ogataea angusta [5]) was 30 µg/mL (≈ 144 µM) and the MIC (Saccharomyces cerevisiae [6]) was over 40 µg/mL. For the same compound, the MIC (Ogataea angusta [7]) was 30 µg/mL (≈ 144 µM), the Activity (Ogataea angusta [8]) was “Active” and the MIC (Ogataea angusta [9]) was 30 µg/mL (≈ 144 µM). For the same compound, the Activity (Ogataea angusta [10]) was “Active”, the MIC (Kluyveromyces lactis [11]) was 25 µg/mL (≈ 120 µM) and the MIC (Ogataea angusta [12]) was under 20 µg/mL. The Activity (Ogataea angusta [13]) was “inactive”, the Activity (Ogataea angusta [14]) was “Active” and the Activity (Ogataea angusta [15]) was “Active”. For the same compound, the MIC (Saccharomyces cerevisiae [16]) was over 40 µg/mL, the Activity (Ogataea angusta [17]) was “Active” and the Activity (Ogataea angusta [18]) was “Active”. The MIC (Kluyveromyces lactis [19]) was under 20 µg/mL, the MIC (Ogataea angusta [20]) was 30 µg/mL (≈ 144 µM) and the MIC (Ogataea angusta [21]) was 30 µg/mL (≈ 144 µM). The Activity (Ogataea angusta [22]) was “inactive”, the MIC (Saccharomyces cerevisiae [23]) was over 40 µg/mL and the MIC (Saccharomyces cerevisiae [24]) was over 40 µg/mL. The MIC (Ogataea angusta [25]) was 30 µg/mL (≈ 144 µM), the MIC (Saccharomyces cerevisiae [26]) was over 40 µg/mL and the MIC (Kluyveromyces lactis [27]) was under 20 µg/mL. The MIC (Saccharomyces cerevisiae [28]) was over 40 µg/mL, the MIC (Saccharomyces cerevisiae [29]) was over 40 µg/mL and the MIC (Ogataea angusta [30]) was 20 µg/mL (≈ 96 µM). For the same compound, the MIC (Saccharomyces cerevisiae [31]) was over 40 µg/mL, the Activity [32] was 7.1 µg/mL and the MIC (Ogataea angusta [33]) was over 40 µg/mL. For the same compound, the Activity (Ogataea angusta [34]) was “Active”, the Activity (Ogataea angusta [35]) was “Active” and the MIC (Ogataea angusta [36]) was 30 µg/mL (≈ 144 µM). It also gave an MIC (Ogataea angusta [37]) of 30 µg/mL (≈ 144 µM), an MIC (Ogataea angusta [38]) of 20 µg/mL (≈ 96 µM) and an MIC (Saccharomyces cerevisiae [39]) of over 40 µg/mL. For the same compound, the MIC (Ogataea angusta [40]) was under 20 µg/mL, the Activity (Ogataea angusta [41]) was “inactive” and the Activity (Ogataea angusta [42]) was “inactive”.
